Assay results of several laboratories.
Target: Dual specificity tyrosine-phosphorylation-regulated kinase 4 (DYRK4, Homo sapiens, UniProt Q9NR20)
One construct used (Q9NR20 1-520): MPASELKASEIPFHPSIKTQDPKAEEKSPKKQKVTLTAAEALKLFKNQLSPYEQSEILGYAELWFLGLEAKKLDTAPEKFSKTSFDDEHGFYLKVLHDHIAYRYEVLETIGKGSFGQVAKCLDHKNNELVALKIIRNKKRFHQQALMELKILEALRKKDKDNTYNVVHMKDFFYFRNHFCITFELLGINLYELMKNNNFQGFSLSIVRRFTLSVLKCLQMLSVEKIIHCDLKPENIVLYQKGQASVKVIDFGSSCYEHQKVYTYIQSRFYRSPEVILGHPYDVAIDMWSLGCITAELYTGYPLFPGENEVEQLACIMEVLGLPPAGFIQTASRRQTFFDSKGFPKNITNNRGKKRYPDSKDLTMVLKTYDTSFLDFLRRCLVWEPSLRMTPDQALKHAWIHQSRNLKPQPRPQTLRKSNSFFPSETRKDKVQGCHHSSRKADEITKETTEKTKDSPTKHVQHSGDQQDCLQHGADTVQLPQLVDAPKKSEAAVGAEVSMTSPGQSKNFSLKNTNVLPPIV

COc1cc2ncnc(Nc3ccc(Oc4ccccc4)c(C)c3C)c2cc1OC — inhibition (enzyme activity, inhibitor; 1 µM): -1%
O=C1NC(=O)c2cc(Nc3ccc(F)cc3)c(Nc3ccc(F)cc3)cc21 — remaining signal (cell-free assay; 0.5 µM): 98.6%
CCCS(=O)(=O)Nc1ccc(F)c(C(=O)c2c[nH]c3ncc(-c4ccc(Cl)cc4)cc23)c1F — inhibition (enzyme activity, inhibitor; 1 µM): < 10%
Cn1cc(-c2cccc(N3CCc4c(sc5c4CC(C)(C)C5)C3=O)c2CO)cc(Nc2ccncn2)c1=O — inhibition (enzyme activity, inhibitor; 1 µM): 2%
Cn1cnc(Br)c1C1=CN(c2ncnc3[nH]cnc23)CCS1 — inhibition (enzyme activity, inhibitor, radiometric; 50 nM): 14.9%
COc1cc(-c2cc(-c3ccc(N4CCNCC4)cc3)cnc2C)cc(OC)c1OC — inhibition (enzyme activity, inhibitor; 0.1 µM): 2%
COc1cc2ncnc(Nc3ccc(Oc4ccccc4)cc3C)c2cc1OC — inhibition (enzyme activity, inhibitor; 1 µM): 0%
O=C(Nc1cnn(-c2csc(C(=O)NC3COC3)c2)c1)Nc1c(F)cccc1Cl — remaining activity (enzyme activity, inhibitor; 5 µM): 96.2%
CC(C)(C)c1nc(-c2cccc(NS(=O)(=O)c3c(F)cccc3F)c2F)c(-c2ccnc(N)n2)s1 — remaining activity (enzyme activity, inhibitor, radiometric; 1 µM): 38%
Cn1cc(-c2cc(F)cc(N3CCn4c(cc5c4CCCC5)C3=O)c2CO)cc(Nc2ccc(N3CCN(C4COC4)CC3)cn2)c1=O — inhibition (enzyme activity, inhibitor; 0.1 µM): 5%
CC(C)(O)[C@H]1CC[C@H](Nc2ccc3ncc(-c4cccc(C(F)(F)F)c4)n3n2)CC1 — remaining activity (enzyme activity, inhibitor; 1 µM): 97.3%
CC(C)(C)c1nc2c(s1)c1nc(N)ncc1c1ccc(NS(=O)(=O)c3c(F)cccc3F)c(F)c12 — remaining activity (enzyme activity, inhibitor, radiometric; 1 µM): 92%
O=C1Nc2ccc(Cl)cc2C1=Cc1cc(Cl)c(O)c(Cl)c1 — remaining signal (cell-free assay; 0.5 µM): 95.7%
O=C(Nc1cnn(-c2csc(C(=O)NC3COC3)c2)c1)Nc1ccccc1Cl — remaining activity (enzyme activity, inhibitor; 5 µM): 94.6%
